Here are results for eleven molecules from ChEMBL document CHEMBL1240461, “Regioselective synthesis and molecular modeling study of vasorelaxant active 7,9-dioxa-1,2-diaza-spiro[4.5]dec-2-ene-6,10-diones” (Eur J Med Chem, 2010).

The test has as its system Aorta. Put plainly: Vasorelaxant activity in Wistar rat thoracic aortic ring assessed as inhibition of norepinephrine hydrochloride-induced contraction. In kind it is functional, tissue-based. Put shortly: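 Isolated thoracic aortic rings from male Wistar rats, stabilised at 2 g resting tension for 2 h. Controls used DMSO alone at matching concentrations. IC50 is the concentration giving 50% reduction of maximal norepinephrine contracture, from a best-fit line.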
As for `CC1(C)OC(=O)C2(C(=O)O1)C(c1ccc(Cl)cc1)C(c1ccccc1)=NN2c1ccccc1` (stereo unspecified), the IC50 (commonly the point on the concentration scale where inhibition reaches its midpoint) worked out at 590 µM.
In the case of `CC1(C)OC(=O)C2(C(=O)O1)C(c1ccc(Cl)cc1)C(c1ccccc1)=NN2c1cccc(Cl)c1` (stereo unspecified) it was 448 µM; in that of `CC1(C)OC(=O)C2(C(=O)O1)C(c1ccc(F)cc1)C(c1ccccc1)=NN2c1ccccc1` (stereo unspecified), 1470 µM; in that of `CC1(C)OC(=O)C2(C(=O)O1)C(c1ccc(F)cc1)C(c1ccccc1)=NN2c1cccc(Cl)c1` (stereo unspecified), 643 µM.
As to `COc1ccc(C2C(c3ccccc3)=NN(c3ccccc3)C23C(=O)OC(C)(C)OC3=O)cc1` (stereo unspecified), the IC50 was determined as 500 µM.
In the case of `COc1ccc(C2C(c3ccccc3)=NN(c3cccc(Cl)c3)C23C(=O)OC(C)(C)OC3=O)cc1` (stereo unspecified) it was 325 µM; in that of `CN(C)c1ccc(C2C(c3ccccc3)=NN(c3cccc(Cl)c3)C23C(=O)OC(C)(C)OC3=O)cc1` (stereo unspecified), 430 µM; in that of `CC1(C)OC(=O)C2(C(=O)O1)C(c1cccs1)C(c1ccccc1)=NN2c1ccccc1` (stereo unspecified), 585 µM.
Take `CC1(C)OC(=O)C2(C(=O)O1)C(c1cccs1)C(c1ccccc1)=NN2c1cccc(Cl)c1` (stereo unspecified): the IC50 stood at 321 µM.
Regarding `Cc1ccc(C2C(c3ccccc3)=NN(c3ccccc3)C23C(=O)OC(C)(C)OC3=O)o1` (stereo unspecified), the half-inhibitory concentration (IC50) was 719 µM.
In the case of `Cc1ccc(C2C(c3ccccc3)=NN(c3cccc(Cl)c3)C23C(=O)OC(C)(C)OC3=O)o1` (stereo unspecified) it was 729 µM.
